GSTO1 inh = GSTO1 inhibition, counter-screen for RBBP9 inhibitors; P78417; recombinant GSTO1, activity-based probe fluorescence polarization; inhibition, % at 5.96 µM; hit rate 1.1% among 300,000;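 active = inhibition above the campaign mean inhibition plus 3 SD, cut at about 35% in these data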;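 also: 0% = GSTO1-1 with DMSO and 100% = wells lacking GSTO1-1 enzyme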
SIAE inh = blocks human sialic acid acetylesterase; Q9HAT2; SIAE FP-Rh probe binding, fluorescence polarization; inhibition, % at 9.66 µM; hit rate 0.69% among 370,000; AID 1053197;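 active = inhibition above a cutoff: mean of compounds within the control limits plus 3 SD of those, cut at about 17% in these data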;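 also: 0% = plate median of compound wells and 100% = probe without SIAE protein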
PAD4 FP inh = inhibitors of human PAD4. hit rate 0.41% among 330,000. Q9UM07. recombinant PAD4, RCA probe fluorescence polarization. inhibition, % at 6.36 µM;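 active = percent inhibition above a cutoff equal to the mean of all tested compounds plus 3 SD, cut at about 15% in these data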;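 also: 0% = PAD4 with RCA probe and DMSO and 100% = probe without PAD4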
Target sequence (Q9UM07 whole entry, looked up): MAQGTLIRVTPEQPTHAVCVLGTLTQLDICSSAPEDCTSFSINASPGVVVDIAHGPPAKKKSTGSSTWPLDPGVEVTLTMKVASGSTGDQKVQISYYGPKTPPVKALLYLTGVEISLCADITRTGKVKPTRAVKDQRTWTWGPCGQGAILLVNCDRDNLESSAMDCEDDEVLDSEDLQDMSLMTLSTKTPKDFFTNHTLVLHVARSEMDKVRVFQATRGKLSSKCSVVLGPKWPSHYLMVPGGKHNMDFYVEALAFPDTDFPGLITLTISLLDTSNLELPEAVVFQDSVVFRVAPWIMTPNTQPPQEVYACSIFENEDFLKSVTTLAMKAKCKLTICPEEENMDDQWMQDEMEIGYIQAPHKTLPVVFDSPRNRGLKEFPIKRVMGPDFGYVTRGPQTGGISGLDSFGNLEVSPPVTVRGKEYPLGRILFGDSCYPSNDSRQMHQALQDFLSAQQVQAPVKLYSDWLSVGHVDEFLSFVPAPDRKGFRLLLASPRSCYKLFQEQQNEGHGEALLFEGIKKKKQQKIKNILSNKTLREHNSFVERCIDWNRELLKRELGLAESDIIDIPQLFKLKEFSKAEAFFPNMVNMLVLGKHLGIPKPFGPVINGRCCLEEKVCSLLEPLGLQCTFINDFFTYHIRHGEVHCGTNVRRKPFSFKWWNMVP
RBBP9 inh = blocks human serine hydrolase RBBP9 | AID 1515 | recombinant RBBP9, FP-Rh probe fluorescence polarization | hit rate 0.2% among 220,000 | inhibition, % at 7.94 µM;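 active = inhibition above the campaign mean of all tested compounds plus 3 SD, cut at about 14% in these data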;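 also: plate controls were DMSO wells with RBBP9 for no effect and wells lacking RBBP9 protein for full effect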
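Assay system: recombinant human RBBP9; Reagent: Serine-hydrolase probe FP-Rh, 375 nM pre-mixing; Doses: 7.94 µM single dose, 0.794% DMSO; Incubation: 30 min then 45 min, 25 °C; Detection: fluorescence polarization (mP), excitation 525 nm, emission 598 nm; Evaluation: percent inhibition from mP, scaled between DMSO and no-protein wells.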
PRMT1 FP inh = inhibitors of human PRMT1 | Q99873 | recombinant PRMT1, activity-based probe fluorescence polarization | inhibition, % at 2.79 µM | hit rate 1.3% among 370,000 | AID 652257;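 active = inhibition above about 21% made by adding two undisclosed values, limit read from the data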
PRMT1 inh conf = confirmation of human PRMT1 inhibitors; inhibition, % at 2.79 µM; recombinant His-PRMT1, activity-based probe fluorescence polarization; AID 687036; shares compounds with PRMT1 FP inh; hit rate 42% among 3,300;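 active = mean inhibition across replicates above the hit cutoff derived for the earlier primary screen, cut at about 22% in these data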
* marks the source's active call; other numbers are inactive results; x = not tested or not shown. An excerpt weighted towards active compounds, which were near 2.7% of everything screened.

SMILES | GSTO1 inh | SIAE inh | PAD4 FP inh | RBBP9 inh | PRMT1 FP inh | PRMT1 inh conf
CN1/C(=C/c2cccc[n+]2CCO)Sc2ccccc21 | 2.7 | 0.8 | 0.0 | x | 6.1 | x
CCOC(=O)c1c(-c2ccc(C)o2)csc1NC(=O)CSc1nnc(C)s1 | 5.7 | -1.9 | -8.6 | -16.8 | 63.1* | 15.2
O=C(/C=C/c1ccco1)c1cccnc1 | 6.1 | 15.1 | 2.4 | x | 46.6* | 18.9
COC(=O)/C=C/S(=O)(=O)c1ccc(NC(C)=O)cc1 | 5.2 | 3.6 | -2.8 | -11.3 | 72.9* | 28.6*
CCc1ccc(C(=O)NC(=S)Nc2ccc(N3CCOCC3)cc2)cc1 | -1.6 | 3.4 | -2.9 | -3.6 | 5.8 | x
O=C(Cn1sc2ccccc2c1=O)Nc1ccccc1 | x | 5.1 | x | x | 86.7* | 89.5*
O=C(CN1C(=O)NC2(CCCCCC2)C1=O)N1CCC(Cc2ccccc2)CC1 | 7.3 | 4.1 | -11.4 | -10.4 | 3.1 | x
O=C(O)CCCN1C(=O)/C(=C\c2ccc(-c3nc4ccccc4s3)o2)SC1=S | 22.0 | -2.2 | -5.0 | 6.5 | 49.2* | 12.4
O=C1C(O)=CC(=C(c2ccccc2)c2ccccc2)c2ccccc21 | x | 8.0 | x | x | 41.8* | 6.8
O=Cc1ccc(-c2nc3ccccc3s2)o1 | 0.7 | -6.0 | 1.5 | -1.6 | 3.0 | x
COCCNC(=O)Cc1ccc(Br)cc1 | -0.9 | -0.2 | -1.6 | -2.8 | -1.3 | x
Cc1ccc2nc(/C(C#N)=C/c3ccccc3C(=O)O)[nH]c2c1 | -2.8 | 14.2 | -7.8 | x | -6.6 | x
CCCOc1ccc(NC(=O)CC2Nc3ccccc3NC2=O)cc1 (stereo not drawn) | -2.7 | -3.4 | -3.0 | 0.7 | 1.5 | x
CCc1c(O)nc(SCC(=O)Nc2ccccc2C)n(-c2ccc(C)cc2)c1=O | 17.3 | 7.5 | -2.1 | x | 29.6* | 12.9
COc1cccc(C=NNc2nnc(NN=Cc3cccc(OC)c3OC)c3ccccc23)c1OC | x | -4.3 | x | x | -1.8 | x
CC(NC(=O)C1CC1)C(c1cccs1)N1CCN(c2ccccc2)CC1 (stereo not drawn) | 0.8 | 6.0 | -0.7 | -8.4 | 1.6 | x
CCN=C1SC(C(=O)NCCc2ccccc2)CC(=O)N1CC (stereo not drawn) | -0.2 | 0.5 | 1.6 | -0.8 | 39.0* | 0.3
CC(C)[C@@H](CO)NC(=O)[C@H]1O[C@@H](n2cnc3c(N)ncnc32)[C@H](O)[C@@H]1O | x | 7.5 | x | x | -4.4 | x
COC(=O)C1=CC(=O)C=C(OC)[C@@]12Oc1cc(C)cc(OC)c1C2=O | x | 0.5 | x | x | 88.4* | 84.5*
CC(C)(CNC(=O)c1cccc(S(=O)(=O)Nc2ccc(SC(F)F)cc2)c1)N1CCOCC1 | x | -7.0 | x | x | 46.1* | 65.7*
CCC(=O)/C=C1/Sc2ccccc2N1CC | 8.5 | 10.2 | -6.0 | -4.0 | 28.6* | 26.8*
Cc1ccc(CNC(=O)COc2ccc(C)nc2[N+](=O)[O-])cc1 | 4.5 | 2.2 | 0.5 | -5.0 | -2.4 | x
CCCSc1ccc(-c2nn(-c3ccccc3)cc2/C=C(/C#N)C(=O)N2CCOCC2)cc1 | 0.8 | -7.7 | -0.2 | -10.4 | 1.3 | x
O=C(CCN1C(=O)S/C(=C\c2ccccc2)C1=O)Nc1ccc(O)cc1C(=O)O | 10.3 | 6.8 | -2.6 | x | 9.8 | x
COc1ccccc1OCC(=O)N/N=C/C=C/c1ccc([N+](=O)[O-])o1 | 17.6 | 16.1 | -4.6 | -0.1 | 24.8* | 9.3
SMILES | GSTO1 inh | SIAE inh | PAD4 FP inh | RBBP9 inh | PRMT1 FP inh | PRMT1 inh conf
O=C(CN1C(=O)S/C(=C\c2cccs2)C1=O)Nc1ccc(O)cc1C(=O)O | 15.4 | 0.0 | 4.9 | x | 32.2* | 4.3
N#Cc1c(N(CCO)CCO)nc(N)c2c(N)nc3c(c12)CC(=O)N3Cc1cccs1 | 6.9 | x | -6.8 | -4.7 | x | x
CCN1CCc2nc3sc(C(=O)Nc4cccnc4Cl)c(N)c3cc2C1 | 19.2 | 6.3 | -1.7 | x | 18.5 | x
CCN=C1SC(CC(=O)NCc2ccccc2)C(=O)N1CC (stereo not drawn) | -1.4 | 1.5 | -3.2 | 2.9 | 78.4* | 5.5
Cc1cccc(CN2CCN(C(=O)c3cccc4ccccc34)CC2)c1 | 6.4 | 0.7 | 6.1 | x | 3.8 | x
COC(=O)c1ccc2nc(-c3ccco3)c(Cc3ccsc3)n2c1 | x | 2.8 | x | x | 32.5* | 37.4*
CC(=O)Nc1ccc(SC[C@H](Cc2ccccc2)N2CC[C@@H](C(C)(C)C)CCC2=O)cc1 | x | -9.5 | 5.8 | x | 51.5* | 39.4*
O=C(N/N=C\c1cn(-c2ccccc2)nc1-c1ccccc1)c1ccc(Br)o1 | -25.4 | -74.9 | -0.9 | -13.9 | 0.4 | x
Cc1cc(Cl)ccc1OCc1n[nH]c(=S)n1C1CCCCC1 | -8.9 | -2.4 | -5.5 | -0.5 | 25.8* | 1.8
Cc1c(Nc2cc(Cl)c3nonc3c2[N+](=O)[O-])c(=O)n(-c2ccccc2)n1C | x | -2.7 | x | 0.6 | 58.5* | 58.2*
CCn1cc(C(=O)NC(C)C23CC4CC(CC(C4)C2)C3)cn1 (stereo not drawn) | -0.7 | -4.2 | 0.9 | -4.9 | 1.9 | x
CC(C)C(O)(c1ccccc1)C(CN1CCOCC1)c1ccccc1 (stereo not drawn) | x | 7.0 | x | x | 2.5 | x
CCCCCn1c(Sc2ccccc2)nc2c1c(=O)[nH]c(=O)n2C | 0.0 | -5.3 | -6.3 | -6.7 | -3.6 | x
CCCC(C)c1nnc(NC(=O)c2cc(C(=O)OC)cc([N+](=O)[O-])c2)s1 (stereo not drawn) | -28.1 | -1.7 | -4.2 | -7.5 | 28.6* | 54.3*
Cc1ccc2nc(SCC(=O)N3CCC(Cc4ccccc4)CC3)nc(=O)n2c1 | 0.6 | -7.9 | -0.3 | x | 0.2 | x
CN(C(=O)c1ccco1)c1nc(-c2ccc(F)cc2)cs1 | -0.7 | -6.2 | -1.4 | x | -0.8 | x
CC(N=Cc1cc([N+](=O)[O-])ccc1O)c1ccccc1 (stereo not drawn) | 5.3 | 7.1 | -5.2 | -7.6 | -0.3 | x
Cc1nc(CN2CCN(Cc3nc(C(c4ccccc4)c4ccccc4)no3)CC2)cs1 | -1.0 | -2.5 | -5.8 | -3.4 | 2.1 | x
CN(C)Cc1c(O)ccc2c3c(c(=O)oc12)CCCCC3 | 3.3 | 0.0 | 1.6 | 5.1 | 4.3 | x
CCCc1cc(=O)[nH]c(SCC(=O)Nc2ccc(N3CCCCC3)cc2)n1 | x | 5.9 | 1.7 | x | 49.3* | -0.6
COc1ccccc1CN1C(=O)C2CC=CCC2C1=O (stereo not drawn) | -4.0 | -2.6 | -3.7 | -11.9 | 2.5 | x
O=C(O)c1ccc(Nc2cc(Cl)c3nonc3c2[N+](=O)[O-])cc1 | -41.1 | -4.4 | -1.1 | -1.4 | 62.7* | 31.7*
COc1ccc(N2C(=O)CC(N3CCCCC3)C2=O)cc1 (stereo not drawn) | 2.1 | 8.9 | -2.6 | -9.4 | 80.0* | -0.1

Bioassay records deposited in PubChem by The Scripps Research Institute Molecular Screening Center.
